Rows were chosen to be rich in hits. Some 2.9% of all compounds tested hit in one or more screens of this group.
SENP6 block: SENP6 protease inhibition; actives 1.8% (n = 330,000); AID 2599; inhibition, % at 10 µM; Recombinant SENP6 catalytic domain, aminoluciferin luminescence;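 active = inhibition above about 50% at the single tested dose, limit read from the data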
SENP8 block-1: inhibitors of human SENP8 protease; recombinant SENP8, Nedd8 substrate fluorescence; inhibition, % at 20 µM; actives 0.64% (n = 360,000); in the data active = inhibition mostly above about 40%, no sharp cut-off; inactive = mostly below about 27%
Target sequence (Q96LD8 whole entry, looked up): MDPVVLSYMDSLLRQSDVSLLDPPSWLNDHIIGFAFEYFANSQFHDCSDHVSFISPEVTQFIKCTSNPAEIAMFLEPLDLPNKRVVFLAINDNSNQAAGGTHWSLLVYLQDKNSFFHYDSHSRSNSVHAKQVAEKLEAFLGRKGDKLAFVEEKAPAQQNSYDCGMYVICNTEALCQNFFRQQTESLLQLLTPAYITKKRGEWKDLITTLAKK
SENP7 block: inhibitors of human SENP7 protease; Q9BQF6; recombinant SENP7, Z-RLRGG-aminoluciferin luminescence, 40 min; inhibition, % at 5 µM; actives 1.5% (n = 330,000);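 active = inhibition above about 50% at the single test dose, limit read from the data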
HSP90 inh: inhibitors of HSP90 luciferase refolding in rabbit reticulocyte lysate; luciferase refolding luminescence, 3 h; inhibition, % at 5.6 µM; actives 0.91% (n = 290,000); AID 1789;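 active = inhibition above the screen-wide mean plus 3 SD, computed separately per campaign, cut at about 16% in these data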;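 note: inhibitors lower the luminescence because luciferase stays unfolded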
SENP8 block-2: blocks the human protease SENP8; Q96LD8; purified SENP8, Z-RLRGG-aminoluciferin cleavage, luminescence; inhibition, % at 10 µM; actives 1.2% (n = 330,000); AID 2540; in the data active = inhibition above about 50%
SENP1 FRET inh: inhibitors of human SENP1 SUMO protease catalytic domain; Q9P0U3; recombinant SENP1 catalytic domain, CyPet-SUMO1-YPet FRET cleavage; inhibition, % at 10 µM; actives 0.21% (n = 360,000); AID 624204;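 active = inhibition at least 30% at 10 µM, raw YFP signal under a set limit, fluorescence ratio 0.5 to 1.5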
Target sequence (Q9P0U3 419-644 limits assumed): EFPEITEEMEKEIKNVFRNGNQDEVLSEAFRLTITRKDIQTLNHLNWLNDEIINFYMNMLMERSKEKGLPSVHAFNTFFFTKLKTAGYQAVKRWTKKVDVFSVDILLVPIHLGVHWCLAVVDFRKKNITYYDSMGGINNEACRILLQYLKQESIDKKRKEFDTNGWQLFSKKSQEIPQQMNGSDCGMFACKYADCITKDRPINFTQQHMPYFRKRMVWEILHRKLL
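Assay system: hSENP1 catalytic domain, recombinant. Amount: SENP1 enzyme, 20 pM final. Schedule: 50 min reaction, RT, dark. Technique: FRET, CFP and YFP emission. Control set: no-enzyme wells low, DMSO-plus-enzyme wells high control.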
SENP8 inh conf: SENP8 (human) inhibition, single concentration confirmation; shares compounds with SENP8 block-1; purified SENP8, Nedd8-AMC/pro-Nedd8 cleavage fluorescence, 30 min; inhibition, % at 25 µM; actives 15% (n = 1,400); in the data active = inhibition mostly above about 39%, no sharp cut-off; inactive = mostly below about 34%
Large screens that a line does not name were inactive (follow-up assays come after a bar, where shown).

O=C(COC(=O)COc1ccc(Br)cc1)NC1CCS(=O)(=O)C1 (stereo not given)	none (no result: SENP6 block, SENP7 block, HSP90 inh, SENP8 block-2)
CCC(=O)NC(Nc1sc2c(c1C(=O)OC)CCCC2)(C(F)(F)F)C(F)(F)F	SENP8 block-1 43 | SENP8 inh conf inactive
CC1(C)Cc2cccc(OCC(=O)OCC(=O)Nc3cccc(S(N)(=O)=O)c3)c2O1	SENP8 block-1 40 | SENP8 inh conf inactive
COc1ccc(CNC(=O)Nc2cc(C)cc(C)c2)cc1	SENP8 block-1 43 | SENP8 inh conf inactive
COc1cc(OC)c([N+](=O)[O-])cc1/C=N/NC(=O)c1ccncc1	SENP8 block-1 43 | SENP8 inh conf 97
c1ccc(CN(Cc2cccs2)C(c2cccs2)c2nnnn2C2CCCC2)cc1 (stereo not given)	SENP8 block-1 43 | SENP8 inh conf inactive
COC(=O)c1ccccc1-c1ccc(C(c2c(C)[nH][nH]c2=O)c2c(C)[nH][nH]c2=O)o1	SENP8 block-1 50 | SENP8 inh conf 42
O=C(c1cc(F)ccc1F)C1CCCN(C(=O)c2ccc3nccnc3c2)C1 (stereo not given)	none
CC1(C)CC(=O)C(N=Nc2cccc([N+](=O)[O-])c2)=C(O)C1	none
CN(C)CCNC(=O)C(=O)Nc1cc2c3c(c1)CCN3C(=O)CC2	none
O=C1C2=C(c3ccccc31)[N+](=O)C1CCCCC1N2[O-] (stereo not given)	SENP8 block-1 84 | SENP8 inh conf 61
CCN(CC)C(=O)Cn1cc(C(=O)C(=O)N(C)C2CCN(C)CC2)c2ccccc21	none
COc1ccc(/C=N/Nc2nc(=O)[nH]nc2C)cc1[N+](=O)[O-]	none
CCS(=O)(=O)N1CCCC(C(=O)N2CCc3ccccc3C2)C1 (stereo not given)	SENP8 block-1 53 | SENP8 inh conf 54
CC(C)(C)NS(=O)(=O)c1ccc(Oc2ncc(C(F)(F)F)cc2Cl)cc1	SENP8 block-1 40 | SENP8 inh conf inactive
CCc1ccccc1N1C(=O)C2CC(C)=C(C)CC2C1=O (stereo not given)	SENP8 block-1 40.8 | SENP8 inh conf inactive
C[C@@H]1CCCCO[C@@H](CN(C)S(C)(=O)=O)[C@@H](C)CN([C@H](C)CO)C(=O)c2cc(N(C)C)ccc2O1	none (no result: SENP6 block, SENP7 block, HSP90 inh, SENP8 block-2)
COc1ccc(C(C(=O)NC(C)(C)C)N(CCO)C(=O)CCC(=O)Nc2cc(C)on2)cc1 (stereo not given)	none
N#CC1=C(N)Oc2c(oc(CO)cc2=O)C1c1cccs1 (stereo not given)	SENP8 block-1 45 | SENP8 inh conf inactive
CCOCc1cc(CN2CCCC(CNC(=O)c3ccco3)C2)ccc1OC (stereo not given)	none
O=c1c2ccccc2nc(/C=C/c2c[nH]c3ccccc23)n1CCO	none
CC(C)Cc1nc2sc3c(c2c(=O)n1N)CC(C(C)C)OC3 (stereo not given)	none
Fc1ccc(-c2[nH]ncc2CN(CC2CCC2)CC2CCCO2)c(F)c1 (stereo not given)	none
COc1ccc(CNc2ccc(C)c(C)c2)c(OC)c1OC	none
CC(NC(=O)Nc1ccc(O)cc1)(C(F)(F)F)C(F)(F)F	SENP8 block-1 78 | SENP8 inh conf inactive
O=C(C[n+]1cc(Br)cc(Br)c1)c1ccc(Cl)cc1	none
CSCC[C@H](NC(=O)[C@@H]1CSC2c3ccccc3C(=O)N21)C(=O)N1CCC[C@H]1CO (stereo not given in full)	SENP8 block-1 62 | SENP8 inh conf inactive
O=C1CC(c2ccco2)CC(O)=C1C=NCC1CCNCC1 (stereo not given)	SENP8 block-1 65 | SENP8 inh conf inactive
COc1cccc(C2=NOC(C(=O)N3CCc4ccccc4C3)C2)c1 (stereo not given)	SENP8 block-1 51 | SENP8 inh conf 61
CS(=O)(=O)N1CCN(c2ccc([N+](=O)[O-])c(NCc3ccccc3)c2)CC1	SENP8 block-1 45 | SENP8 inh conf inactive
C[C@]12c3[nH]c4ccc(Cl)cc4c3CCN1C(=O)[C@@H](CC(=O)NCCCn1ccnc1)C[C@@H]2C(=O)N1CCCCC1	none (no result: SENP6 block, HSP90 inh, SENP8 block-2)
COC(=O)c1nn(-c2ccc(OC)cc2)c(=O)cc1NN	SENP8 block-1 57 | SENP8 inh conf inactive
O=C1c2ccccc2C(=O)N1Cc1ccco1	none
O=C(O)c1c[nH]c2c([N+](=O)[O-])cccc2c1=O	none (no result: SENP6 block, SENP7 block, HSP90 inh, SENP8 block-2)
COc1cccc(C(=O)Nc2ccc(F)cc2F)c1	none
N#CC1=C(N)N2C(=C(C#N)C1c1ccccc1)Sc1ccccc12 (stereo not given)	none (no result: SENP8 block-1, SENP1 FRET inh)
O=C(Nc1cccnc1)c1ccc(Cl)c(S(=O)(=O)N2CCCCC2)c1	none
COc1ccc(N2C(=O)Cc3ccccc3C2=O)cc1	SENP8 block-1 84.3 | SENP8 inh conf inactive
CC1=NN(c2ccccc2)C(=O)C1C(=S)SC1CC(=O)NC1=O (stereo not given)	SENP8 block-1 45 (no result: SENP6 block, SENP7 block, HSP90 inh, SENP8 block-2) | SENP8 inh conf inactive
CCNC(=O)NC(=O)C(C)Sc1nc2ccccc2n1CC(C)C (stereo not given)	SENP8 block-1 42 | SENP8 inh conf inactive
CC(C)C1Cc2c(sc3ncnc(NN)c23)CO1 (stereo not given)	SENP8 block-1 41.7 | SENP8 inh conf inactive
Cc1nn(-c2ccc(N3CCCCC3)nn2)c(C)c1CCC(=O)Nc1ccc(F)cc1	none
Cc1ccc(S(=O)(=O)N2CCCC2)cc1C(=O)NCCN1CCOCC1	none
O=[N+]([O-])c1ccc(N2CCCC2)cc1NC(c1ccccc1)c1ccccc1	SENP8 block-1 56 | SENP8 inh conf inactive
COc1cc(NC(C)=O)c2ncccc2c1[N+](=O)[O-]	SENP8 block-1 47.7 | SENP8 inh conf inactive
C=CCOc1ccc(/C=C2\SC(N)=NC2=O)cc1OC	none
CCOC(=O)/C(C#N)=C1/C=Cc2ccccc2N1CC	SENP8 block-1 41 | SENP8 inh conf inactive
C[C@@H](OC(=O)c1[nH]cnc1C(=O)N1CCc2ccccc2C1)c1ccccc1	SENP8 block-1 52 (no result: HSP90 inh) | SENP8 inh conf 86
O=S(=O)(c1ccccc1)N1CCN(C2CCCCCCC2)CC1	SENP8 block-1 41 | SENP8 inh conf inactive
COc1ccc(CC(N)c2csc(Nc3ccc(C(=O)c4ccccc4)cc3)n2)cc1 (stereo not given)	none (no result: SENP6 block, SENP7 block, HSP90 inh, SENP8 block-2)
C=C(C)CNC(=S)N/N=C/c1ccc([N+](=O)[O-])cc1	none
CCOC(=O)c1nc(NNC(=O)c2ccc([N+](=O)[O-])cc2)sc1C	SENP8 block-1 41 | SENP8 inh conf inactive
O=C(O)CCC(=O)c1ccc2c(c1)OCCO2	none
COc1ccc(N(CCC#N)C(=O)/C(C#N)=C\c2cccs2)cc1	SENP8 block-1 34 | SENP8 inh conf inactive
COc1ccc(OCC(=O)OCC(=O)NC2CCCCC2C)cc1 (stereo not given)	SENP8 block-1 46 (no result: HSP90 inh) | SENP8 inh conf inactive
COc1ccc(-c2nc(NC(=O)c3ccco3)sc2C)cc1	none (no result: SENP6 block, SENP7 block, HSP90 inh, SENP8 block-2)
Cn1nc(C(=O)OCC(=O)Nc2ccccc2[N+](=O)[O-])c2ccccc2c1=O	none (no result: HSP90 inh)
CC1=C/C(=C\C=C(C#N)C#N)N(C)c2ccccc21	SENP8 block-1 50, SENP1 FRET inh 72 | SENP8 inh conf inactive
